Measurements pooled from the literature.
Protocols differ between the studies behind these lines.
Spike glycoprotein: Spike glycoprotein (Severe acute respiratory syndrome coronavirus 2, UniProt P0DTC2)
SLC18A2: Synaptic vesicular amine transporter (SLC18A2, Homo sapiens, UniProt Q05940)

SMILES | target | read-out | action | technique | setting | endpoint | value
CCOC(=O)c1ccc(OC(=O)CCCCCN=C(N)N)cc1 | Plasminogen (PLG, Homo sapiens, UniProt P00747) | enzyme activity | inhibitor |  |  | IC50 | 316 nM
COc1cc(CCNC(C)c2ccccc2O)c(OC)cc1C#N (stereo not drawn) | Alpha-2A adrenergic receptor (ADRA2A, Homo sapiens, UniProt P08913) | cell-free assay |  | radioligand |  | Ki | 912 nM
CC[C@H](C)[C@H](NC(=O)[C@H](CCCCNC(=O)CN(CCNC(=O)CN(CCNC(=O)CN(CCNC(=O)CN(CCNC(=O)[C@H](CCCNC(=N)N)NC(C)=O)C(=O)Cn1ccc(N)nc1=O)C(=O)Cn1cnc2c(=O)[nH]c(N)nc21)C(=O)Cn1cnc2c(=O)[nH]c(N)nc21)C(=O)Cn1ccc(N)nc1=O)NC(=O)[C@H](CC(=O)O)NC(=O)[C@H](CO)NC(=O)[C@@H](NC(=O)[C@H](CCCNC(=N)N)NC(=O)[C@H](CCSC)NC(=O)[C@H](CO)NC(=O)[C@H](C)NC(=O)[C@H](CCC(=O)O)NC(=O)[C@H](C)NC(=O)[C@H](Cc1c[nH]cn1)NC(=O)CNC(=O)[C@H](CC(C)C)NC(=O)[C@H](CCC(=O)O)NC(=O)[C@H](CC(=O)O)NC(=O)[C@H](CC(C)C)NC(=O)[C@H](CC(C)C)NC(=O)[C@H](CCCNC(=N)N)NC(=O)[C@H](CCS)NC(=O)[C@H](CCCC(=O)NCCN(CC(=O)NCCN(CC(=O)NCCN(CC(=O)NCCN(CC(=O)N[C@@H](CCCNC(=N)N)C(N)=O)C(=O)Cn1cnc2c(=O)[nH]c(N)nc21)C(=O)Cn1ccc(N)nc1=O)C(=O)Cn1ccc(N)nc1=O)C(=O)Cn1cnc2c(=O)[nH]c(N)nc21)NC(=O)[C@H](CCC(=O)O)NC(=O)[C@H](Cc1ccc(O)cc1)NC(=O)[C@@H](NC(=O)[C@H](CCCCN)NC(=O)[C@H](CCC(N)=O)NC(=O)[C@H](CC(C)C)NC(=O)[C@@H](NC(=O)[C@H](Cc1c[nH]c2ccccc12)NC(=O)[C@H](CCC(=O)O)NC(=O)[C@H](CCCCN)NC(=O)[C@H](CC(=O)O)NC(C)=O)[C@@H](C)CC)[C@@H](C)CC)C(C)C)C(=O)N[C@@H](Cc1ccc(O)cc1)C(=O)N[C@@H](CCC(=O)O)C(=O)N[C@@H](Cc1ccccc1)C(=O)N[C@@H](CCSC)C(=O)N[C@@H](CCCCN)C(=O)N[C@@H](CCCCN)C(N)=O | Spike glycoprotein | binding |  | SPR |  | Kd | 5.2 nM
O=c1[nH]c2ccccc2n1CCCN1CCC(n2c(=O)[nH]c3cc(Cl)ccc32)CC1 | SLC18A2 | transporter uptake | inhibitor |  |  | IC50 | 58 nM
O=C(Nc1ccc2c(c1)C=CCP(=O)(O)O2)c1ccccc1Br | Carbonic anhydrase 2 (CA2, Homo sapiens, UniProt P00918) | enzyme activity | inhibitor | stopped-flow |  | Ki | > 10000 nM
Cn1c(=O)c2[nH]cnc2n(C)c1=O | Solute carrier family 22 member 11 (SLC22A11, Homo sapiens, UniProt Q9NSA0) | transporter uptake | inhibitor |  |  | IC50 | 5600 nM
CC[C@H](C)[C@H](NC(=O)[C@H](CCCCNC(=O)CN(CCNC(=O)CN(CCNC(=O)CN(CCNC(=O)CN(CCNC(=O)[C@H](CCCNC(=N)N)NC(C)=O)C(=O)Cn1ccc(N)nc1=O)C(=O)Cn1cnc2c(=O)[nH]c(N)nc21)C(=O)Cn1cnc2c(=O)[nH]c(N)nc21)C(=O)Cn1ccc(N)nc1=O)NC(=O)[C@H](CC(=O)O)NC(=O)[C@H](CO)NC(=O)[C@@H](NC(=O)[C@H](CCCNC(=N)N)NC(=O)[C@H](CCSC)NC(=O)[C@H](CO)NC(=O)[C@H](C)NC(=O)[C@H](CCC(=O)O)NC(=O)[C@H](C)NC(=O)[C@H](Cc1c[nH]cn1)NC(=O)CNC(=O)[C@H](CC(C)C)NC(=O)[C@H](CCC(=O)O)NC(=O)[C@H](CC(=O)O)NC(=O)[C@H](CC(C)C)NC(=O)[C@H](CC(C)C)NC(=O)[C@H](CCCNC(=N)N)NC(=O)[C@H](CS)NC(=O)[C@H](CCCC(=O)NCCN(CC(=O)NCCN(CC(=O)NCCN(CC(=O)NCCN(CC(=O)N[C@@H](CCCNC(=N)N)C(N)=O)C(=O)Cn1cnc2c(=O)[nH]c(N)nc21)C(=O)Cn1ccc(N)nc1=O)C(=O)Cn1ccc(N)nc1=O)C(=O)Cn1cnc2c(=O)[nH]c(N)nc21)NC(=O)[C@H](CCC(=O)O)NC(=O)[C@H](Cc1ccc(O)cc1)NC(=O)[C@@H](NC(=O)[C@H](CCCCN)NC(=O)[C@H](CCC(N)=O)NC(=O)[C@H](CC(C)C)NC(=O)[C@@H](NC(=O)[C@H](Cc1c[nH]c2ccccc12)NC(=O)[C@H](CCC(=O)O)NC(=O)[C@H](CCCCN)NC(=O)[C@H](CC(=O)O)NC(C)=O)[C@@H](C)CC)[C@@H](C)CC)C(C)C)C(=O)N[C@@H](Cc1ccc(O)cc1)C(=O)N[C@@H](CCC(=O)O)C(=O)N[C@@H](Cc1ccccc1)C(=O)N[C@@H](CCSC)C(=O)N[C@@H](CCCCN)C(=O)N[C@@H](CCCCN)C(N)=O | Spike glycoprotein | binding |  | SPR |  | Kd | 27 nM
COc1ccc(C(=O)Nc2ccc3c(c2)C=CCP(=O)(O)O3)cc1 | Carbonic anhydrase 1 (CA1, Homo sapiens, UniProt P00915) | enzyme activity | inhibitor | stopped-flow |  | Ki | > 10000 nM
O=c1[nH]c2ccccc2n1C1CCN(CCCC(c2ccc(F)cc2)c2ccc(F)cc2)CC1 | SLC18A2 | transporter uptake | inhibitor | radiometric | cell membranes | IC50 | 386 nM
